# In PMC7986169 (Clinical Pharmacology in Drug Development, 2021):
# Values joined by “and” are separate entries in the source; they are usually repeats but may differ in a detail not shown here. Identical values can stand only once. Like-named read-outs stand apart in the source and are kept apart here.
# Assays:
# [1] = Population pharmacokinetic analysis; type: in vivo, human
# Procedure, shortened: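 Oral dosing at 0.5–15 mg twice daily in UC patients, excluding creatinine clearance <40 mL/min. Predose and postdose plasma samples were stored at about –20°C and assayed by a validated method (LOQ 0.100 ng/mL). One-compartment model with first-order absorption, with or without lag. Exponential IIV on CL/F and V/F; IOV on Ka. Separate proportional residual errors for >8 h and ≤8 h postdose. FOCE with interaction; nonparametric bootstrap, 1000 runs.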
# [2] = cited from earlier work
# [3] = cited from earlier work; remark: listed apart in the source
# JAK1 = conditions: in vitro assays; cited from earlier work
# [4] = final model, table: estimate (RSE%), text: estimate (95%CI bootstrap)
# [5] = fraction of the reference category (male)
smiles,measurement,setting,value
C[C@@H]1CCN(C(=O)CC#N)C[C@@H]1N(C)c1ncnc2[nH]ccc12 [tofacitinib],"CL/F, typical estimate",[1]; base model,25.0 L/h
same,IIV (%CV) for CL/F,[1]; base model,25.2%
same,IOV (%CV) for Ka,[1]; base model,192.4%
same,Ka,[1]; base model,9.9 h⁻¹
same,"V/F, typical estimate",[1]; base model,111 L
same,"CL/F, bootstrap median",[1]; bootstrap of final model,26.3 L/h
same,"IIV for CL/F, bootstrap",[1]; bootstrap of final model,22.2%
same,"Ka, bootstrap median",[1]; bootstrap of final model,9.86 h⁻¹
same,"Lag time, bootstrap median",[1]; bootstrap of final model,0.236 (NA) h
same,"V/F, bootstrap median",[1]; bootstrap of final model,115.5 (NA) L
same,"IOV for Ka, bootstrap","[1]; bootstrap of final model, IOV instead of IIV (footnote b)",191.9%
same,Dose proportionality of exposure,[1]; dose range 0.5-15 mg twice daily,dose‐proportional increase
same,"Lower CL/F, Asian compared with non-Asian patients",[1]; final model prediction,6.8%
same,"Lower CL/F, baseline creatinine clearance 60 mL/min compared to 108.7 mL/min",[1]; final model prediction,19%
same,"Lower CL/F, females compared with males",[1]; final model prediction,13.2%
same,"Lower V/F, female compared with male patients",[1]; final model prediction,15.5%
same,"Lower V/F, patient aged 80 years compared with 40 years",[1]; final model prediction,7.7%
same,"Lower V/F, patient weighing 53 kg relative to 72.0 kg","[1]; final model prediction, 10th percentile of weight",approximately 16.4%
same,"Higher V/F, patient weighing 95 kg relative to 72.0 kg","[1]; final model prediction, 90th percentile of weight",~17.6%
same,"CL/F (apparent oral clearance), typical estimate","[1]; final model, reference individual: non-Asian male, 72.0 kg, 40.0 years, baseline creatinine clearance 108.7 mL/min, table: estimate (RSE%), text: estimate (95%CI bootstrap)",26.3 L/h and 26.3 (25.5–27.2) L/h and 26.3 (1.2) L/h
same,IIV (%CV) for CL/F,"[1]; final model, table: IIV (RSE%)",22% and 22.2% and 22.2 (7.7) %
same,IOV (%CV) for Ka,"[1]; final model, table: IOV (RSE%)",191.8% and 191.8 (7.0) %
same,"Ka (first-order absorption rate constant), typical estimate",[1]; [4],9.9 (7.1) h^−1
same,Lag time,[1]; [4],0.236 (0.52) h
same,Covariate parameter estimate: Female on CL/F,[1]; [5],0.868
same,Covariate parameter estimate: Female on V/F,[1]; [5],0.845
same,Covariate parameter estimate: Asian on CL/F,[1]; fraction of the reference category (non-Asian),0.932
same,Vd/F,"[1]; human, plasma, oral",116 L
same,half-life,"[1]; human, plasma, oral, Derived elimination half-life (t½), final model, patients with UC",3.05 h
same,half-life,"[1]; human, plasma, oral, Derived elimination t½, base model",~3.05 h
same,Covariate parameter estimate: Age on V/F,"[1]; power function exponent, normalized to 40.0 years",–0.116
same,Covariate parameter estimate: Body weight on V/F,"[1]; power function exponent, normalized to 72.0 kg",0.585
same,Covariate parameter estimate: BCCL on CL/F,"[1]; power function exponent, normalized to 108.7 mL/min",0.354
same,AUC higher than in healthy individuals,[2]; mild renal impairment,37%
same,AUC higher than in healthy individuals,[2]; moderate renal impairment,43%
same,AUC higher than in healthy individuals,[2]; severe renal impairment,123%
same,Share of clearance due to renal elimination,[3],30%
same,Mean terminal-phase half-life (t½),[3]; healthy volunteers,approximately 3.2 h
same,Time of peak plasma concentration after oral administration,[3]; healthy volunteers,approximately 1 hour (h)
same,Share of clearance via hepatic metabolism,[3]; primarily via cytochrome P450 3A4,70%
same,Inhibitory potency for JAK1,JAK1,potent inhibitor
